Tests used:
Neutrophil elastase = target: T1, Neutrophil elastase (Homo sapiens, UniProt P08246); experiment: Inhibition of human leukocyte elastase
T1 sequence (P08246 whole entry): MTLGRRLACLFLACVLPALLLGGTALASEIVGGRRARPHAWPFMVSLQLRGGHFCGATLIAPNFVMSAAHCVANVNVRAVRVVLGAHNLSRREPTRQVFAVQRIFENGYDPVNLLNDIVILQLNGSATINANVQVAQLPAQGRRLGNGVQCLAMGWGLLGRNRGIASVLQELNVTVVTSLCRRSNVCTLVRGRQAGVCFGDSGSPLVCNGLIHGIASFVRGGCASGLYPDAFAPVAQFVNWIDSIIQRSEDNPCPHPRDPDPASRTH

Prothrombin [1] = target: T2, Prothrombin (Homo sapiens, UniProt P00734); experiment: Inhibition of human thrombin using H-D-Phe-L-Pip-Arg-para-nitroanilide as substrate after 5 mins
[2] = target: Acetylcholinesterase (Electrophorus electricus) (UniProt O42275); experiment: Inhibition of electric eel AChE assessed as residual activity at 10 uM relative to control
Chain of Acetylcholinesterase (Electrophorus electricus) (O42275 24-633 limits assumed): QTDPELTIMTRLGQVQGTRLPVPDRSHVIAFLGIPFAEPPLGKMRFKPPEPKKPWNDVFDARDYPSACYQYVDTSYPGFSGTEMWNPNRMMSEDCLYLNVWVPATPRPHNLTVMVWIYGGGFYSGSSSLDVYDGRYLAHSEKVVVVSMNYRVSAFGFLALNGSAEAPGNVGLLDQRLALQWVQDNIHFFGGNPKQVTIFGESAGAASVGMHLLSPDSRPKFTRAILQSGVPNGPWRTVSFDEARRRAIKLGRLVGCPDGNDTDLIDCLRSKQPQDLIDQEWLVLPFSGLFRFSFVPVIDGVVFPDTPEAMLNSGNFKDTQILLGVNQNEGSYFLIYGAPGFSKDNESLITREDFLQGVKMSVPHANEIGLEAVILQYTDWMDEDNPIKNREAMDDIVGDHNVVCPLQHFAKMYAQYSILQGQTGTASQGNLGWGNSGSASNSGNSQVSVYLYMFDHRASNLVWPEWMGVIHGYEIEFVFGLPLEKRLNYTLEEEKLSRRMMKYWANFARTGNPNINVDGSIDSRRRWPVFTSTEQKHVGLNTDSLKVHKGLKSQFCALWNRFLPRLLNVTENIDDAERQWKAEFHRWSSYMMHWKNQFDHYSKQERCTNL
Outline: (§1)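 Residual enzyme activity is determined in duplicate experiments in the presence of the inhibitor at a single concentration (10). Activity is expressed relative to an uninhibited control.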

[3] = Inhibition of porcine cholesterol esterase using para-nitrophenyl butyrate as substrate preincubated for 5 mins by spectrophotometric analysis; parameters: species or system Sus scrofa
Outline: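 CEase assay on the porcine enzyme with para-nitrophenyl butyrate in 100 mM sodium phosphate and 100 mM NaCl, at 25 °C, read at 405 nm. Final: 6 mM sodium taurocholate, 3% acetonitrile, 3% DMSO, 10 ng/mL CEase. 5 min preincubation before enzyme start. Duplicates at five inhibitor concentrations; IC50 fitted by non-linear regression to v = v0/(1+[I]/IC50).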

[4] = target: Procathepsin L (Homo sapiens) (UniProt P07711); experiment: Inhibition of human cathepsin L using Z-Phe-ArgpNA as substrate assessed as residual activity at 50 uM by spectrophotometric analysis relative to control
Chain of Procathepsin L (Homo sapiens) (P07711 114-333 limits assumed): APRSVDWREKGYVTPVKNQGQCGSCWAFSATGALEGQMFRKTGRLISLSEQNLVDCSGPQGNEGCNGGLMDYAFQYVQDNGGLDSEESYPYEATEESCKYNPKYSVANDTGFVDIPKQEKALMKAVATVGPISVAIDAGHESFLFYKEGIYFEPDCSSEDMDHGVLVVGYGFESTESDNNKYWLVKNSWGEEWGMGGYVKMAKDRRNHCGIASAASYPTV
Outline: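 Residual human cathepsin L activity is determined in duplicate with the inhibitor at a single concentration (50). Activity is expressed relative to an uninhibited control.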

Bos taurus [5] = species: Bos taurus; experiment: Inhibition of bovine chymotrypsin assessed as residual activity at 5 uM relative to control
Outline: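 Residual chymotrypsin activity is measured with the inhibitor present at a single concentration (5). Assays are run in duplicate, and activity is expressed relative to an uninhibited control.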

Bos taurus [6] = species: Bos taurus; experiment: Inhibition of bovine trypsin Suc-Ala-Ala-Pro-Arg-para-nitroanilide as substrate assessed as residual activity at 10 uM after 10 mins relative to control; outline: as §1
Acetylcholinesterase = Acetylcholinesterase (Electrophorus electricus, UniProt O42275); experiment: Inhibition of electric eel AChE
Chain of Acetylcholinesterase (O42275 whole entry): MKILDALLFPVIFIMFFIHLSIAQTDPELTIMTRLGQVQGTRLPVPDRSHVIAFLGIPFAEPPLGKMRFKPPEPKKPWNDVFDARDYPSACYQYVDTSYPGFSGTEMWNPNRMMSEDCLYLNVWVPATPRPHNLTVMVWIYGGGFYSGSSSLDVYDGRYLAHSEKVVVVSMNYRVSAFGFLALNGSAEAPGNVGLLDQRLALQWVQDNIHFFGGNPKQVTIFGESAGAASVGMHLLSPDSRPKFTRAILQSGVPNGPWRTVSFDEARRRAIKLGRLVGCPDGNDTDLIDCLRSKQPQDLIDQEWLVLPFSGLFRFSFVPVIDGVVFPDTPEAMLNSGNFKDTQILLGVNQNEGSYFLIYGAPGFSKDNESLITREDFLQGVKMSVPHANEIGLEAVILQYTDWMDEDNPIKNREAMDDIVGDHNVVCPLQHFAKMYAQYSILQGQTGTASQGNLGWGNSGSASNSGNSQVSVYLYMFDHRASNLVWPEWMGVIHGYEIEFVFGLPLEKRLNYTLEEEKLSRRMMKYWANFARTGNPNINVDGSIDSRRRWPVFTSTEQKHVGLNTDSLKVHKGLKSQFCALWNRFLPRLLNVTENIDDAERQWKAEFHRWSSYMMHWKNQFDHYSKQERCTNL

Prothrombin [7] = target: T2, Prothrombin; experiment: Inhibition of human thrombin using H-D-Phe-L-Pip-Arg-para-nitroanilide as substrate assessed as residual activity at 10 uM after 5 mins relative to control; outline: as §1
[8] = Inhibition of bovine trypsin Suc-Ala-Ala-Pro-Arg-para-nitroanilide as substrate after 10 mins; parameters: species or system Bos taurus
[9] = target: T3, Neutrophil elastase (Homo sapiens) (UniProt P08246); experiment: Inhibition of human leukocyte elastase assessed as residual activity at 10 uM relative to control
T3 sequence (whole entry): T1 sequence (P08246 whole entry)
Outline: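 Residual enzyme activity measured in duplicate at one inhibitor concentration; more than 90% residual activity scored as no inhibition.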

Sus scrofa = species: Sus scrofa; experiment: Inhibition of porcine cholesterol esterase using para-nitrophenyl butyrate as substrate assessed as residual activity at 25 uM preincubated for 5 mins by spectrophotometric analysis relative to control
Outline: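 Porcine CEase read spectrophotometrically at 405 nm, 25 °C, with para-nitrophenyl butyrate. Buffer: 100 mM sodium phosphate, 100 mM NaCl. Final concentrations: 6 mM sodium taurocholate, 3% acetonitrile, 3% DMSO, 10 ng/mL enzyme. Inhibitor and substrate mixed and held 5 min, then enzyme added to start. Residual activity taken from duplicates at one inhibitor concentration.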

[10] = Competitive inhibition of porcine cholesterol esterase using para-nitrophenyl butyrate as substrate by Lineweaver-Burk plot analysis; parameters: species or system Sus scrofa
[11] = Inhibition of bovine chymotrypsin; parameters: species or system Bos taurus
[12] = Uncompetitive inhibition of porcine cholesterol esterase using para-nitrophenyl butyrate as substrate by Lineweaver-Burk plot analysis; parameters: species or system Sus scrofa

## Cc1ccc(-c2cc(-c3ccccc3)c3cc([N+](=O)[O-])ccc3n2)cc1
Neutrophil elastase
  IC50: ≥ 28 µM
Prothrombin [1]
  IC50: ≥ 30 µM
[2]
  Activity: > 90%
[3]
  IC50: ≥ 20 µM
[4]
  Activity: > 90%
Bos taurus [5]
  Activity: > 90%
Bos taurus [6]
  Activity: > 90%

## O=[N+]([O-])c1ccc2nc(-c3ccccc3)cc(-c3ccccc3)c2c1
Acetylcholinesterase
  IC50: ≥ 37 µM
Prothrombin [7]
  Activity: > 90%
[8]
  IC50: ≥ 51 µM
[3]
  IC50: ≥ 20 µM
[4]
  Activity: > 90%
[9]
  Activity: > 90%
Bos taurus [5]
  Activity: > 90%

## Oc1ccc(-c2cc(-c3ccccc3)c3cc(Cl)ccc3n2)cc1
Prothrombin [1]
  IC50: ≥ 30 µM
[8]
  IC50: ≥ 51 µM
[2]
  Activity: > 90%
[3]
  IC50: ≥ 20 µM
[4]
  Activity: > 90%
[9]
  Activity: > 90%
Bos taurus [5]
  Activity: > 90%

## COc1ccc(-c2cc(-c3ccccc3)c3cc([N+](=O)[O-])ccc3n2)cc1
Sus scrofa
  Activity: > 90%
Acetylcholinesterase
  IC50: ≥ 37 µM
Prothrombin [1]
  IC50: ≥ 30 µM
[3]
  IC50: ≥ 20 µM
[4]
  Activity: > 90%
[9]
  Activity: > 90%
Bos taurus [5]
  Activity: > 90%
Bos taurus [6]
  Activity: > 90%

## O=[N+]([O-])c1ccc2nc(-c3c[nH]c4ccccc34)cc(-c3ccccc3)c2c1
Acetylcholinesterase
  IC50: 22.9 µM
Neutrophil elastase
  IC50: 0.63 µM
Prothrombin [1]
  IC50: ≥ 30 µM
[10]
  Ki: 0.66 µM
[3]
  IC50: 1.98 µM
[4]
  Activity: > 90%
[11]
  IC50: ≥ 30 µM
Bos taurus [6]
  Activity: > 90%
[12]
  Ki: 7 µM

## COc1ccc(-c2cc(-c3ccccc3)c3cc(Cl)ccc3n2)cc1
Neutrophil elastase
  IC50: ≥ 28 µM
Prothrombin [1]
  IC50: ≥ 30 µM
[2]
  Activity: > 90%
[3]
  IC50: ≥ 20 µM
[4]
  Activity: > 90%
Bos taurus [5]
  Activity: > 90%
Bos taurus [6]
  Activity: > 90%

## Clc1ccc2nc(-c3ccccc3)cc(-c3ccccc3)c2c1
Neutrophil elastase
  IC50: ≥ 28 µM
Prothrombin [7]
  Activity: > 90%
[2]
  Activity: > 90%
[3]
  IC50: ≥ 20 µM
[4]
  Activity: > 90%
Bos taurus [5]
  Activity: > 90%
Bos taurus [6]
  Activity: > 90%

## O=[N+]([O-])c1ccc2nc(-c3cccc(Br)c3)cc(-c3ccccc3)c2c1
Neutrophil elastase
  IC50: ≥ 28 µM
Prothrombin [7]
  Activity: > 90%
[2]
  Activity: > 90%
[3]
  IC50: ≥ 20 µM
[4]
  Activity: > 90%
Bos taurus [5]
  Activity: > 90%
Bos taurus [6]
  Activity: > 90%

## Clc1ccc2nc(-c3cccc(Br)c3)cc(-c3ccccc3)c2c1
Neutrophil elastase
  IC50: ≥ 28 µM
Prothrombin [7]
  Activity: > 90%
[8]
  IC50: ≥ 51 µM
[2]
  Activity: > 90%
[3]
  IC50: ≥ 20 µM
[4]
  Activity: > 90%
Bos taurus [5]
  Activity: > 90%

## O=[N+]([O-])c1ccc2nc(-c3ccc(O)cc3)cc(-c3ccccc3)c2c1
Neutrophil elastase
  IC50: 2.91 µM
Prothrombin [1]
  IC50: ≥ 30 µM
[2]
  Activity: > 90%
[3]
  IC50: ≥ 20 µM
[4]
  Activity: > 90%
Bos taurus [5]
  Activity: > 90%
Bos taurus [6]
  Activity: > 90%

## Clc1ccc2nc(-c3c[nH]c4ccccc34)cc(-c3ccccc3)c2c1
Acetylcholinesterase
  IC50: ≥ 37 µM
Neutrophil elastase
  IC50: 4.22 µM
Prothrombin [1]
  IC50: ≥ 30 µM
[3]
  IC50: 1.33 µM
[4]
  Activity: > 90%
Bos taurus [5]
  Activity: > 90%
Bos taurus [6]
  Activity: > 90%

## Cc1ccc(-c2cc(-c3ccccc3)c3cc(Cl)ccc3n2)cc1
Neutrophil elastase
  IC50: ≥ 28 µM
Prothrombin [7]
  Activity: > 90%
[8]
  IC50: ≥ 51 µM
[2]
  Activity: > 90%
[3]
  IC50: ≥ 20 µM
[4]
  Activity: > 90%
Bos taurus [5]
  Activity: > 90%
